In ChEMBL document CHEMBL1759907, “Identification and optimization of tetrahydro-2H-3-benzazepin-2-ones as squalene synthase inhibitors” (Bioorg Med Chem Lett, 2011):

Legend:
[1] = molecular target: T1, Squalene synthase (Homo sapiens, UniProt P37268); test: Inhibition of squalene synthase assessed as conversion of […] to [3H]squalene after 10 mins by scintillation counting
T1 sequence (P37268 whole entry): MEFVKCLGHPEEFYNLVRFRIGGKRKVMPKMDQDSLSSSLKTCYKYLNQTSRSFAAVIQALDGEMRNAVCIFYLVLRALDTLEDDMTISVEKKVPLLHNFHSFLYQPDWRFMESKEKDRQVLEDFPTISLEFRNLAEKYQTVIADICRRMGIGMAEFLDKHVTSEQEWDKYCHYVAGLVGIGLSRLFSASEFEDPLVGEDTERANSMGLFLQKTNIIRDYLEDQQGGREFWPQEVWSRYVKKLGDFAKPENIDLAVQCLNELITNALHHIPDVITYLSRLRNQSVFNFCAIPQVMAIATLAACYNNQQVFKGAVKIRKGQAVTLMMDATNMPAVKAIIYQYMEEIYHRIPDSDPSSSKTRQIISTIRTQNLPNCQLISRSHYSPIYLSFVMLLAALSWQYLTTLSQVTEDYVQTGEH
Procedure, shortened: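 Reaction started with farnesyl pyrophosphate plus 0.2 nM trans,trans-[1-3H]-FPP and run for 10 min at 37 °C. Extracted with chloroform/methanol/5 N NaOH, adjusted to 2 mM squalene; organic phase counted by scintillation. Mean of three experiments.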

[2] = Metabolic stability in human liver microsomes assessed as compound remaining after 60 mins; format: ADME, Microsome; conditions: read-out: Stability
[3] = tested on: Mus musculus; test: Inhibition of hepatic cholesterol biosynthesis in NMRI mouse at 3 mg/kg, po administered 1 hr before administering [14C]mevalonate as substrate measured after 10 mins; format: functional

| IC50 [1] [nM] | remaining at 1 h [2] [%] | Structure (SMILES) | inhibition in vivo at 3 mg/kg [3] [%] |
| --- | --- | --- | --- |
| > 20000 | – | CC(C)(O)C[C@H]1C(=O)N(CC(=O)O)C[C@H](c2ccccc2Cl)c2cc(Cl)ccc21 (racemic) | – |
| 3300 | 60 | CC(C)C[C@H]1C(=O)N(CC(=O)O)C[C@H](c2ccccc2Cl)c2cc(Cl)ccc21 (racemic) | – |
| 5500 | – | C=C(C)C[C@H]1C(=O)N(CC(=O)O)C[C@H](c2ccccc2Cl)c2cc(Cl)ccc21 (racemic) | – |
| 220 | 89 | COc1cccc([C@@H]2CN(CC(=O)N3CCC(C(=O)O)CC3)C(=O)[C@H](CC(C)C)c3ccc(Cl)cc32)c1OC | 47 |
| 500 | 72 | COc1ccccc1[C@H]1CN(CC(=O)N2CCC(C(=O)O)CC2)C(=O)[C@H](CC(C)C)c2ccc(Cl)cc21 (racemic) | 39 |
| > 20000 | – | COc1cccc([C@H]2CN(CC(=O)N3CCC(C(=O)O)CC3)C(=O)[C@@H](CC(C)C)c3ccc(Cl)cc32)c1OC | – |
| > 20000 | – | CCOC(=O)CN1C[C@H](c2ccccc2Cl)c2cc(Cl)ccc2[C@@H](CC(C)C)C1=O (racemic) | – |
| > 20000 | – | O=C(O)CN1C[C@H](c2ccccc2Cl)c2cc(Cl)ccc2[C@@H](Cc2ccccc2)C1=O (racemic) | – |
| 2400 | – | CC(C)C[C@H]1C(=O)N(CC(=O)NCCCCCC(=O)O)C[C@H](c2ccccc2Cl)c2cc(Cl)ccc21 (racemic) | – |
| 930 | 53 | CC(C)C[C@H]1C(=O)N(CC(=O)N2CCC(C(=O)O)CC2)C[C@H](c2ccccc2Cl)c2cc(Cl)ccc21 (racemic) | 25 |
| 15300 | – | CC(C)C[C@H]1C(=O)N(CC(=O)O)C[C@H](c2ccccc2)c2cc(Cl)ccc21 (racemic) | – |
| > 20000 | – | Cc1ccc2c(c1)[C@@H](c1ccccc1Cl)CN(CC(=O)O)C(=O)[C@@H]2CC(C)C (racemic) | – |
| 1400 | 70 | CC(C)C[C@H]1C(=O)N(CC(=O)N2CCC(CC(=O)O)CC2)C[C@H](c2ccccc2Cl)c2cc(Cl)ccc21 (racemic) | 25 |
| > 20000 | – | CC(C)C[C@H]1C(=O)N(CC(=O)O)C[C@H](c2ccccc2Cl)c2ccccc21 (racemic) | – |
| 450 | 78 | COc1cccc([C@H]2CN(CC(=O)N3CCC(C(=O)O)CC3)C(=O)[C@H](CC(C)C)c3ccc(Cl)cc32)c1OC (racemic) | – |
| 1200 | – | COc1cccc([C@H]2CN(CC(=O)O)C(=O)[C@H](CC(C)C)c3ccc(Cl)cc32)c1OC (racemic) | – |
| 370 | 2 | COc1ccccc1[C@H]1CN(CC(=O)N2CCCCC2)C(=O)[C@H](CC(C)C)c2ccc(Cl)cc21 (racemic) | – |
| 1900 | – | COc1ccccc1[C@H]1CN(CC(=O)O)C(=O)[C@H](CC(C)C)c2ccc(Cl)cc21 (racemic) | – |
| > 20000 | – | CC(C)C[C@H]1C(=O)N(CC(=O)O)C[C@H](c2ccccc2Cl)c2cc(F)ccc21 (racemic) | – |
| 2200 | – | CC(C)C[C@H]1C(=O)N(CC(=O)O)C[C@H](c2ccccc2Br)c2cc(Cl)ccc21 (racemic) | – |
